Assays:
Type in all cases: functional
Rattus norvegicus [1] = organism: Rattus norvegicus; assay: (§1) Compound tested for adrenochrome formation in rat hepatic mycrosomal incubation
How it was run: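 Adrenochrome assay for superoxide: epinephrine in 0.01 N HCl plus 300 µg of phenobarbital-induced rat liver microsomes at 37 °C. NADPH 0.4 mM was added to the sample side 1 min later, and the rate was read at 480 nm (ε 4.02 mM−1 cm−1). Drugs were at ≤100 µM, made in 150 mM KCl–50 mM Tris, pH 7.4. Percent stimulation is over basal rate, in triplicate.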

Mus musculus [2] = organism: Mus musculus; assay: Dose providing an increase in the life span of 45% over control in P388 tumor bearing mice; conditions: read-out: MED
How it was run: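 MED is the ip dose in mg/kg, given on days 1, 5 and 9 starting 1 day after implantation, that gives a 45% increase in life span over control in P388-bearing mice. It was derived from plotted log-dose response data.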

Rattus norvegicus [3] = organism: Rattus norvegicus; assay: (§2) Compound tested for NADPH oxidation in rat hepatic mycrosomal incubation
How it was run: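 Phenobarbital-induced male Sprague-Dawley rat liver microsomes were placed in both cuvettes, without epinephrine. NADPH 0.4 mM was added to the sample side only, and absorbance was read at 340 nm. Percent stimulation = (drug rate − basal)/basal × 100. Values are the average ± standard errors of triplicates.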

Mus musculus [4] = assay: In vivo antitumor activity was determined against B16 melanoma mice as number of mice survived after administration of 1200 ug/Kg dose of compound; Value represented as no of survivors/ treated = 1/9
Mus musculus [5] = assay: In vivo antitumor activity was determined against P388 leukemia mice as number of mice survived after administration of 1200 ug/Kg dose of compound; Value represented as no of survivors/ treated = 0/8
Mus musculus [6] = assay: Antitumor activity against P388 leukemia cells in terms of percentage increase in life span in mice at an optimal dose of 1200 ug/kg administered ip
Mus musculus [7] = assay: Antitumor activity against B16 melanoma in terms of percentage increase in life span in mice at an optimal dose of 1200 ug/kg administered ip
Mus musculus [8] = assay: Antitumor activity against B16 melanoma in terms of median survival time of mice at an optimal dose of 1200 ug/kg administered ip
CCRF-CEM = assay: Inhibitory dose required for the inhibition of human lymphoblastic leukemia cells(CCRF-CEM); conditions: read-out: ID50 (the source's name)
Mus musculus [9] = assay: Antitumor activity against P388 leukemia cells in terms of median survival time of mice at an optimal dose of 1200 ug/kg administered ip
Mus musculus [10] = assay: Antitumor activity against B16 melanoma in terms of median survival time of mice at an optimal dose of 300 ug/kg administered ip
Mus musculus [11] = assay: Antitumor activity against P388 leukemia cells in terms of percentage increase in life span in mice at an optimal dose of 375 ug/kg administered ip
Mus musculus [12] = assay: Antitumor activity against P388 leukemia cells in terms of median survival time of mice at an optimal dose of 375 ug/kg administered ip
Mus musculus [13] = assay: Antitumor activity against B16 melanoma in terms of percentage increase in life span in mice at an optimal dose of 300 ug/kg administered ip
Mus musculus [14] = assay: In vivo antitumor activity was determined against B16 melanoma in mice as number of mice survived after administration of 300 ug/Kg dose of compound; Value represented as no of survivors/ treated = 5/9
Mus musculus [15] = assay: In vivo antitumor activity was determined against P388 leukemia mice as number of mice survived after administration of 375 ug/Kg dose of compound; Value represented as no of survivors/ treated = 4/8
Rattus norvegicus [16] = organism: Rattus norvegicus; assay: as §2; remark: listed apart in the source
How it was run: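 Phenobarbital-induced rat liver microsomes (300 µg), 37 °C, no epinephrine; NADPH 0.4 mM added to sample cuvette only. A340 followed; % oxidation = (1 − A340/A'340)×100 vs cuvette not activated by microsomes; % stimulation = (drug rate − basal rate)/basal rate ×100. Drugs in 150 mM KCl-50 mM Tris pH 7.4; triplicate analyses, mean ± standard error.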

Rattus norvegicus [17] = organism: Rattus norvegicus; assay: as §1; remark: listed apart in the source
How it was run: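 Superoxide read as adrenochrome from epinephrine (in 0.01 N HCl) with phenobarbital-induced rat liver microsomes (300 µg) at 37 °C; NADPH 0.4 mM added to sample cuvette after 1 min. Rate at 480 nm (ε 4.02 mM-1 cm-1); drug ≤100 µM in 150 mM KCl-50 mM Tris pH 7.4; % stimulation over basal rate; triplicate, mean ± standard error.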

Mus musculus [18] = assay: Antitumor activity against P388 leukemia cells in terms of median survival time of mice at an optimal dose of 450 ug/kg administered ip
Mus musculus [19] = assay: In vivo antitumor activity was determined against P388 leukemia mice as number of mice survived after administration of 450 ug/Kg dose of compound; Value represented as no of survivors/ treated = 3/8
Mus musculus [20] = assay: In vivo antitumor activity was determined against B16 melanoma in mice as number of mice survived after administration of 300 ug/Kg dose of compound; Value represented as no of survivors/ treated = 3/9
Mus musculus [21] = organism: Mus musculus; assay: Antitumor activity against B16 melanoma in terms of percentage increase in life span in mice after 65 days
Mus musculus [22] = assay: Antitumor activity against P388 leukemia cells in terms of percentage increase in life span in mice at an optimal dose of 450 ug/kg administered ip

## Cc1c2oc3c(C)c(O)c(N)c(C(=O)N[C@@H]4C(=O)N[C@H](C(C)C)C(=O)N5CCC[C@H]5C(=O)N(C)CC(=O)N(C)[C@@H](C(C)C)C(=O)O[C@@H]4C)c3nc-2c(C(=O)N[C@@H]2C(=O)N[C@H](C(C)C)C(=O)N3CCC[C@H]3C(=O)N(C)CC(=O)N(C)[C@@H](C(C)C)C(=O)O[C@@H]2C)cc1=O
Rattus norvegicus [1]
  adrenochrome formation: 7.29 nM min-1 (mg of protein)-1
Mus musculus [2]
  minimal effective dose: 0.275 mg/kg
Rattus norvegicus [3]
  NADPH oxidation: 29.9 nM min-1 (mg of protein)-1
Mus musculus [4]
  Survivors: 1
Mus musculus [5]
  Survivors: 0
Mus musculus [6]
  ILS at 1.2 mg/kg: 136%
Mus musculus [7]
  ILS at 1.2 mg/kg: 52%
Mus musculus [8]
  MST: 44 days
CCRF-CEM
  IC50: 1 µM
Mus musculus [9]
  MST: 26 days

## Cc1c2oc3c(C)c4oc(-c5ccccc5)nc4c(C(=O)N[C@@H]4C(=O)N[C@H](C(C)C)C(=O)N5CCC[C@H]5C(=O)N(C)CC(=O)N(C)[C@@H](C(C)C)C(=O)O[C@@H]4C)c3nc-2c(C(=O)N[C@@H]2C(=O)N[C@H](C(C)C)C(=O)N3CCC[C@H]3C(=O)N(C)CC(=O)N(C)[C@@H](C(C)C)C(=O)O[C@@H]2C)c(N)c1=O
Mus musculus [2]
  minimal effective dose: 0.03 mg/kg
Mus musculus [10]
  MST: 59 days
Mus musculus [11]
  ILS at 0.375 mg/kg: 382%
CCRF-CEM
  IC50: 0.03 µM
Mus musculus [12]
  MST: 52 days
Mus musculus [13]
  ILS at 0.3 mg/kg: 103%
Mus musculus [14]
  Survivors: 5
Mus musculus [15]
  Survivors: 4

## CCN(CC)C(=O)c1c2nc3c(C(=O)N(CC)CC)c(N)c(O)c(C)c3oc-2c(C)c(=O)c1N
Rattus norvegicus [16]
  NADPH oxidation: 8.9 nM min-1 (mg of protein)-1
Rattus norvegicus [17]
  adrenochrome formation: 2.13 nM min-1 (mg of protein)-1

## Cc1nc2c(C(=O)N[C@@H]3C(=O)N[C@H](C(C)C)C(=O)N4CCC[C@H]4C(=O)N(C)CC(=O)N(C)[C@@H](C(C)C)C(=O)O[C@@H]3C)c3nc4c(C(=O)N[C@@H]5C(=O)N[C@H](C(C)C)C(=O)N6CCC[C@H]6C(=O)N(C)CC(=O)N(C)[C@@H](C(C)C)C(=O)O[C@@H]5C)c(N)c(=O)c(C)c-4oc3c(C)c2o1
Rattus norvegicus [16]
  NADPH oxidation: 21.3 nM min-1 (mg of protein)-1
Mus musculus [18]
  MST: 42.5 days
Mus musculus [10]
  MST: 55 days
Mus musculus [19]
  Survivors: 3
Mus musculus [20]
  Survivors: 3
CCRF-CEM
  IC50: 0.11 µM
Mus musculus [21]
  ILS: 90%
Mus musculus [22]
  ILS at 0.45 mg/kg: 277%
Rattus norvegicus [17]
  adrenochrome formation: 6.04 nM min-1 (mg of protein)-1
